Measured values published in ChEMBL document CHEMBL1135756, “Solid phase synthesis and evaluation of Tyr-Tic-Phe-Phe(p-NHCOCH(2)Br) ([Phe(p-bromoacetamide)(4)]TIPP), a potent affinity label for delta opioid receptors” (J Med Chem, 2002).
Non-standard residues stand in square brackets, D forms with d. Residues, ends and D or L forms follow the SMILES beside them. *: point of attachment. Phe(4-NH2) = Nc1ccc(C[C@H](N)C(=O)O)cc1; Tic = O=C(O)[C@@H]1Cc2ccccc2CN1; BrAc = O=C(CBr)*

Legend:
[1] = molecular target: Kappa-type opioid receptor (Cavia porcellus, UniProt P41144); assay: Inhibitory activity against Opioid receptor kappa 1 using [3H]diprenorphine
Kappa-type opioid receptor, sequence (P41144 whole entry): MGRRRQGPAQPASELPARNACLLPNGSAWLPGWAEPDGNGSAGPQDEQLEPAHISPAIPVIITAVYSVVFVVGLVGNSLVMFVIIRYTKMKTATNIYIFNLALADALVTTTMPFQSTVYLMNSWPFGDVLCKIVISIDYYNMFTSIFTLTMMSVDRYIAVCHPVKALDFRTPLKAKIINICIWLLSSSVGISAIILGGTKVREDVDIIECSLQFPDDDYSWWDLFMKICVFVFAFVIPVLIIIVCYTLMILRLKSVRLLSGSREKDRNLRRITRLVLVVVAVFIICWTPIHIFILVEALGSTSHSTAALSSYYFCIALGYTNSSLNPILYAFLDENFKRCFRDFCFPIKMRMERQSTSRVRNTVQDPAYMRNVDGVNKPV

Mu-type opioid receptor = Mu-type opioid receptor (Rattus norvegicus, UniProt P33535); assay: Inhibitory activity against Opioid receptor mu 1 using [3H]DAMGO
Mu-type opioid receptor, sequence (P33535 whole entry): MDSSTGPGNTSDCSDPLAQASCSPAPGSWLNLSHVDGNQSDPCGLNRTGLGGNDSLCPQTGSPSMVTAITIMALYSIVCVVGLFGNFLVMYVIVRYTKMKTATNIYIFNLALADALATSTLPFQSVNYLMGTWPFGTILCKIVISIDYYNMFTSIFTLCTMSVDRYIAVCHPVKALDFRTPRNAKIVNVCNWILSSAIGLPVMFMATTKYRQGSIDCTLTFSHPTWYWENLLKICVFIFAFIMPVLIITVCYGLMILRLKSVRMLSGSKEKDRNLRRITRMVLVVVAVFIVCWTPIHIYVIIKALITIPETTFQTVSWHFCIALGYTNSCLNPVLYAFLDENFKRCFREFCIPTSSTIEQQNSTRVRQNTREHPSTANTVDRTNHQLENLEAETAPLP

[2] = molecular target: Delta-type opioid receptor (Mus musculus) (UniProt P32300); assay: Inhibition of cyclic adenosine 3',5'-monophosphate (cAMP) formation by recombinant Opioid receptor delta 1 in adenylyl cyclase assay; format: functional; settings: concentration not given here
Delta-type opioid receptor (Mus musculus), sequence (P32300 whole entry): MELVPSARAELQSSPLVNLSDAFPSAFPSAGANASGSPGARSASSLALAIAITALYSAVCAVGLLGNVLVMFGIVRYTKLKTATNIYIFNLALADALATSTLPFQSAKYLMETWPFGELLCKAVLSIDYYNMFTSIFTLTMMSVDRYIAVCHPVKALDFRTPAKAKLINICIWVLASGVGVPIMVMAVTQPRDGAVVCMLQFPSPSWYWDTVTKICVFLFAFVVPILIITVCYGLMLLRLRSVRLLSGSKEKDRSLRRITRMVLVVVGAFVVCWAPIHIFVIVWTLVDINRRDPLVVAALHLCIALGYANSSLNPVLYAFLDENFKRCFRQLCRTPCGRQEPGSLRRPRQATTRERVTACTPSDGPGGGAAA

[3] = molecular target: T1, Delta-type opioid receptor (Mus musculus, UniProt P32300); assay: Inhibitory activity against Opioid receptor delta 1 using [3H]DPDPE
T1 sequence (P32300 whole entry): as above
Outline: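 Competition binding on membranes of CHO cells stably transfected with cloned δ opioid receptors, using [³H]DPDPE as radioligand under standard (equilibrium) conditions. IC50 is the mean ± SEM of 3–7 independent determinations.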

[4] = molecular target: T1, Delta-type opioid receptor; assay: Binding affinity towards Opioid receptor delta 1
Outline: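 Competition binding against [³H]DPDPE on membranes of CHO cells stably transfected with cloned δ opioid receptors, under standard (equilibrium) conditions. The IC₅₀ is displacement of radioligand, averaged over 3–7 independent determinations ± SEM.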

| SMILES | IC50 [1] | IC50 (Mu-type opioid receptor) | inhibition [2] | IC50 [3] | Ki [4] |
| --- | --- | --- | --- | --- | --- |
| N[C@@H](Cc1ccc(O)cc1)C(=O)N1Cc2ccccc2C[C@H]1C(=O)N[C@@H](Cc1ccccc1)C(=O)N[C@@H](Cc1ccc(NC(=O)CBr)cc1)C(=O)O (H-Y[Tic]F[Phe(4-NH2)](BrAc)-OH) | > 10 µM | > 5.39 µM | 65% | 5.4 nM | – |
| N[C@@H](Cc1ccc(O)cc1)C(=O)N1Cc2ccccc2C[C@H]1C(=O)N[C@@H](Cc1ccc(NC(=O)CBr)cc1)C(=O)N[C@@H](Cc1ccccc1)C(=O)O (H-Y[Tic][Phe(4-NH2)](BrAc)F-OH) | – | > 10 µM | – | 65 nM | – |
| Nc1ccc(C[C@H](NC(=O)[C@@H]2Cc3ccccc3CN2C(=O)[C@@H](N)Cc2ccc(O)cc2)C(=O)N[C@@H](Cc2ccccc2)C(=O)O)cc1 (H-Y[Tic][Phe(4-NH2)]F-OH) | – | > 10 µM | – | 36.2 nM | – |
| N[C@@H](Cc1ccc(O)cc1)C(=O)N1Cc2ccccc2C[C@H]1C(=O)N[C@@H](Cc1ccccc1)C(=O)N[C@@H](Cc1ccccc1)C(=O)O (H-Y[Tic]FF-OH) | – | 10 µM | – | 14.1 nM | 1.22 nM |
| Nc1ccc(C[C@H](NC(=O)[C@H](Cc2ccccc2)NC(=O)[C@@H]2Cc3ccccc3CN2C(=O)[C@@H](N)Cc2ccc(O)cc2)C(=O)O)cc1 (H-Y[Tic]F[Phe(4-NH2)]-OH) | > 10 µM | > 10 µM | – | 19.9 nM | – |
